Source: ChEMBL document CHEMBL2424622, “Development of amino-pyrimidine inhibitors of c-Jun N-terminal kinase (JNK): kinase profiling guided optimization of a 1,2,3-benzotriazole lead” (Bioorg Med Chem Lett, 2013)

Legend:
[1] = biological target: Casein kinase II subunit alpha (Homo sapiens) (UniProt P68400); assay: Competitive binding affinity to CSNK2A1 (unknown origin) at 10 uM in presence of ATP relative to control
[2] = biological target: Calcium/calmodulin-dependent protein kinase kinase 2 (Homo sapiens) (UniProt Q96RR4); assay: Competitive binding affinity to CAMKK2 (unknown origin) at 10 uM in presence of ATP relative to control
[3] = biological target: Mitogen-activated protein kinase 10 (Homo sapiens, UniProt P53779); assay: Competitive binding affinity to JNK3 (unknown origin) at 10 uM in presence of ATP relative to control
How it was run: (§1)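 In vitro ATP-site competition binding assay across a diverse panel of 128 kinases, with each compound tested at a single concentration. Kinase binding is expressed relative to control.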

[4] = biological target: Phosphorylase b kinase gamma catalytic chain, skeletal muscle/heart isoform (Homo sapiens) (UniProt Q16816); assay: Competitive binding affinity to PHKG1 (unknown origin) at 10 uM in presence of ATP relative to control
How it was run: (§2)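 In vitro ATP-site competition binding assay across a diverse panel of 128 kinases, with compound tested at a single concentration. Kinase selectivity scores (S15) were calculated from the panel profiles.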

[5] = biological target: Ephrin type-A receptor 2 (Homo sapiens) (UniProt P29317); assay: Competitive binding affinity to EPHA2 (unknown origin) at 10 uM in presence of ATP relative to control
How it was run: (§3)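 In vitro ATP-site competition binding assay, part of profiling against a diverse panel of 128 kinases. Each compound was tested at a single concentration of 10 µM. Kinome selectivity was summarized as S15 selectivity scores.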

[6] = biological target: T1, Ephrin type-A receptor 3 (Homo sapiens) (UniProt P29320); assay: Competitive binding affinity to EPHA3 (unknown origin) at 10 uM in presence of ATP relative to control; how it was run: as §3
T1 sequence (whole entry): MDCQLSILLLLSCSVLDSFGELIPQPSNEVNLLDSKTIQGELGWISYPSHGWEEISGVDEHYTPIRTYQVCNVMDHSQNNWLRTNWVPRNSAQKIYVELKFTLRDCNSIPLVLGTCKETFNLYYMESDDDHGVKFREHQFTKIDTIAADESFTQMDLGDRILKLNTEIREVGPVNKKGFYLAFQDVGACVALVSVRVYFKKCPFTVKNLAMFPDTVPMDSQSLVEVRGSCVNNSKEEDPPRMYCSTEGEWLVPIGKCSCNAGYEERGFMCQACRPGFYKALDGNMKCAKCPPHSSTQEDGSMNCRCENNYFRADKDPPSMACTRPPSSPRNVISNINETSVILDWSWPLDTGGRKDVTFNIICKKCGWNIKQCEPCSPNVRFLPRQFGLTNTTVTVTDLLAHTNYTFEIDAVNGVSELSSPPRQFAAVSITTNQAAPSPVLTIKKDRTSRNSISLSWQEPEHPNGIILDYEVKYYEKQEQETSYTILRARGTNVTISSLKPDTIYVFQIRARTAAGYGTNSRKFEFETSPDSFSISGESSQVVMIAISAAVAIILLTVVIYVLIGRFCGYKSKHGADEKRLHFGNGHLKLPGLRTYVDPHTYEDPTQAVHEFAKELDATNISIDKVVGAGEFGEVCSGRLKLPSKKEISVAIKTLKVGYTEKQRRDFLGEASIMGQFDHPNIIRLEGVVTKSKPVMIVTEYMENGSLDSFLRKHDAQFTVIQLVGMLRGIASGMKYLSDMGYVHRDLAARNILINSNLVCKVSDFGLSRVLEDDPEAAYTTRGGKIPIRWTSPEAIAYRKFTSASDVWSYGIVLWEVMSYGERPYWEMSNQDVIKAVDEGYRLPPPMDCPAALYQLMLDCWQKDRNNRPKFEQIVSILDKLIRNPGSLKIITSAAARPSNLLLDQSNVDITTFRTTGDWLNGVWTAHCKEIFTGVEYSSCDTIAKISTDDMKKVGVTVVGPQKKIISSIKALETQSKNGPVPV

[7] = biological target: Ephrin type-A receptor 7 (Homo sapiens) (UniProt Q15375); assay: Competitive binding affinity to EPHA7 (unknown origin) at 10 uM in presence of ATP relative to control; how it was run: as §3
[8] = biological target: RAC-alpha serine/threonine-protein kinase (Homo sapiens) (UniProt P31749); assay: Competitive binding affinity to AKT1 (unknown origin) at 10 uM in presence of ATP relative to control
[9] = biological target: Tyrosine-protein kinase BTK (Homo sapiens) (UniProt Q06187); assay: Competitive binding affinity to BTK (unknown origin) at 10 uM in presence of ATP relative to control
[10] = biological target: Casein kinase I isoform epsilon (Homo sapiens) (UniProt P49674); assay: Competitive binding affinity to CSNK1E (unknown origin) at 10 uM in presence of ATP relative to control
[11] = biological target: T2, Mitogen-activated protein kinase 12 (Homo sapiens) (UniProt P53778); assay: Competitive binding affinity to p38-gamma (unknown origin) at 10 uM in presence of ATP relative to control; how it was run: as §2
T2 sequence (whole entry): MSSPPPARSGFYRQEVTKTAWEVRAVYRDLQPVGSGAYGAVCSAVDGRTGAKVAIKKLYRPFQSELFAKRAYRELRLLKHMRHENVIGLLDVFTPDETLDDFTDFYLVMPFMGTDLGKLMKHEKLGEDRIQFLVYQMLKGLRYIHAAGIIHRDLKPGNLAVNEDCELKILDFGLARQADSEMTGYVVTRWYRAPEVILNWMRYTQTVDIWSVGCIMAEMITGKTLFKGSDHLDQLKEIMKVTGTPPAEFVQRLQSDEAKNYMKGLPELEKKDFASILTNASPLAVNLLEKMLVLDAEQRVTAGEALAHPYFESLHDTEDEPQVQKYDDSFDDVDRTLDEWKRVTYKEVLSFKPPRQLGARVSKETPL

[12] = biological target: Receptor-type tyrosine-protein kinase FLT3 (Homo sapiens) (UniProt P36888); assay: Competitive binding affinity to FLT3 (unknown origin) at 10 uM in presence of ATP relative to control; how it was run: as §3
[13] = biological target: Tyrosine-protein kinase JAK1 (Homo sapiens) (UniProt P23458); assay: Competitive binding affinity to JAK1 kinase domain 1 (unknown origin) at 10 uM in presence of ATP relative to control; how it was run: as §3
[14] = biological target: Ephrin type-A receptor 5 (Homo sapiens) (UniProt P54756); assay: Competitive binding affinity to EPHA5 (unknown origin) at 10 uM in presence of ATP relative to control; how it was run: as §3
[15] = biological target: Serine/threonine-protein kinase PAK 4 (Homo sapiens) (UniProt O96013); assay: Competitive binding affinity to PAK4 (unknown origin) at 10 uM in presence of ATP relative to control; how it was run: as §2
[16] = biological target: Serine/threonine-protein kinase pim-2 (Homo sapiens) (UniProt Q9P1W9); assay: Competitive binding affinity to PIM2 (unknown origin) at 10 uM in presence of ATP relative to control; how it was run: as §1
[17] = biological target: Insulin-like growth factor 1 receptor (Homo sapiens) (UniProt P08069); assay: Competitive binding affinity to IGF1R (unknown origin) at 10 uM in presence of ATP relative to control; how it was run: as §3
Chain of Insulin-like growth factor 1 receptor (Homo sapiens) (P08069 31-736 limits assumed): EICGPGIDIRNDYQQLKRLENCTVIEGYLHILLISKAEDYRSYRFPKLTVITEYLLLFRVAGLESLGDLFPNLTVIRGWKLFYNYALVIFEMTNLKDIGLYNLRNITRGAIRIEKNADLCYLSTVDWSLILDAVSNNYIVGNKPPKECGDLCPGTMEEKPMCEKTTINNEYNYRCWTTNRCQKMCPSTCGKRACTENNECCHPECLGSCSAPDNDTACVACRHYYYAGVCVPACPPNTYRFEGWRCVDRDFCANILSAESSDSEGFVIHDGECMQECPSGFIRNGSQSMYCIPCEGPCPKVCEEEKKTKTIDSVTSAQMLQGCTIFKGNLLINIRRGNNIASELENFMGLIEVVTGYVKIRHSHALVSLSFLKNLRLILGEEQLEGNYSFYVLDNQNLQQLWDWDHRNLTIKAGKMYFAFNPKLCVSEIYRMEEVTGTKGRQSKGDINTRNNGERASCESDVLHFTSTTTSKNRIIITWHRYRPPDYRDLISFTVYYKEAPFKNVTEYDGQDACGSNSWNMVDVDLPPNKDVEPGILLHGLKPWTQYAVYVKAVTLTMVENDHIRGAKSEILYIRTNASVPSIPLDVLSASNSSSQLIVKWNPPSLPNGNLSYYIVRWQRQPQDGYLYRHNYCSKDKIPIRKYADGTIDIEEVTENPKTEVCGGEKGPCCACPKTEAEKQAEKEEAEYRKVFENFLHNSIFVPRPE
Chain of Insulin-like growth factor 1 receptor (Homo sapiens) (P08069 741-1367 limits assumed): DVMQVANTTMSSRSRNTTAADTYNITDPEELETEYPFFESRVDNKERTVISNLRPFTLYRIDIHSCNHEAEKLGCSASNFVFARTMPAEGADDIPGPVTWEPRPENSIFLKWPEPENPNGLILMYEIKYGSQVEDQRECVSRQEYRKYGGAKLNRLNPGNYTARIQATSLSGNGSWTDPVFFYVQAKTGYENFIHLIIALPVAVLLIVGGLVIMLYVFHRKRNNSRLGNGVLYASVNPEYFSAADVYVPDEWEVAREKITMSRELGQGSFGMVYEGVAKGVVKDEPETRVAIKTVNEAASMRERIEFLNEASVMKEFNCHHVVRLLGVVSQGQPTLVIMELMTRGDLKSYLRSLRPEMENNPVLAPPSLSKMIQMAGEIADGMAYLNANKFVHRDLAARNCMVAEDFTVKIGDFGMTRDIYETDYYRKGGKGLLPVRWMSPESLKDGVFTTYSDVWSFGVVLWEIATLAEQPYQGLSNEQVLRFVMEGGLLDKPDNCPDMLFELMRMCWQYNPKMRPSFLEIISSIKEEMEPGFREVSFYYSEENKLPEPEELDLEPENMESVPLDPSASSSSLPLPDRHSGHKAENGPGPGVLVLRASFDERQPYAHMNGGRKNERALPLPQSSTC

Chain of Serine/threonine-protein kinase PAK 4 (Homo sapiens) (O96013 whole entry, looked up): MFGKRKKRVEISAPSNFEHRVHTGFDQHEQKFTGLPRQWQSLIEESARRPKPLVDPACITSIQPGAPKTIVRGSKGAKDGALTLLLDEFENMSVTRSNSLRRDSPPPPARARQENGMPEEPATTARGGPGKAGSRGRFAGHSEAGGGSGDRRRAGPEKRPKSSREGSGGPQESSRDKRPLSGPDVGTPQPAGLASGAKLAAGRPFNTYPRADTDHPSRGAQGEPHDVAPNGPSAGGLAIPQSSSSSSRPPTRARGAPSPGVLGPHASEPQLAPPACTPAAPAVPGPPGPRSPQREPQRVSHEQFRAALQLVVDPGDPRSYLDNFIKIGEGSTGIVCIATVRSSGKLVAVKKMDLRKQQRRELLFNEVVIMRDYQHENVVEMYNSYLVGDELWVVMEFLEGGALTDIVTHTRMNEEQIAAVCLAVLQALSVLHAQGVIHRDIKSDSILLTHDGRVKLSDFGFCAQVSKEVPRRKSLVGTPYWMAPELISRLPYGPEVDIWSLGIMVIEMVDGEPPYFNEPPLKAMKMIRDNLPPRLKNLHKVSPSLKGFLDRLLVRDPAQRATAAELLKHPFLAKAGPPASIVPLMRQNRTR
Chain of Calcium/calmodulin-dependent protein kinase kinase 2 (Homo sapiens) (Q96RR4 2-588 limits assumed): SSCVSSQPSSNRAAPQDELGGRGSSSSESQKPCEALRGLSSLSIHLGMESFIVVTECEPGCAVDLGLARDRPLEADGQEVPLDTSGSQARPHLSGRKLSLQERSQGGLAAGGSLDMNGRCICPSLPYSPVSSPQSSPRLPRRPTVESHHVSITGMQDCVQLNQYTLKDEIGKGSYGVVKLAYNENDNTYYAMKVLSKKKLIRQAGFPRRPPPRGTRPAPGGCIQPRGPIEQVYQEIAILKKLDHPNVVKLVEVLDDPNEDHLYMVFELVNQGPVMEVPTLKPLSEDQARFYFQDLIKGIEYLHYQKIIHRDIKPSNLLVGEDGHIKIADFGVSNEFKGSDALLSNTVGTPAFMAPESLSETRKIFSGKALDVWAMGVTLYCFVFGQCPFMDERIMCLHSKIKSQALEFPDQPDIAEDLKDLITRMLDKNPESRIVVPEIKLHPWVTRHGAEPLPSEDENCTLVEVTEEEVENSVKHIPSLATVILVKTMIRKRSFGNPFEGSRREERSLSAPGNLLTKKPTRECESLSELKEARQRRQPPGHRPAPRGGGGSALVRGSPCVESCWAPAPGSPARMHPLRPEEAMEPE
Chain of Casein kinase II subunit alpha (Homo sapiens) (P68400 whole entry, looked up): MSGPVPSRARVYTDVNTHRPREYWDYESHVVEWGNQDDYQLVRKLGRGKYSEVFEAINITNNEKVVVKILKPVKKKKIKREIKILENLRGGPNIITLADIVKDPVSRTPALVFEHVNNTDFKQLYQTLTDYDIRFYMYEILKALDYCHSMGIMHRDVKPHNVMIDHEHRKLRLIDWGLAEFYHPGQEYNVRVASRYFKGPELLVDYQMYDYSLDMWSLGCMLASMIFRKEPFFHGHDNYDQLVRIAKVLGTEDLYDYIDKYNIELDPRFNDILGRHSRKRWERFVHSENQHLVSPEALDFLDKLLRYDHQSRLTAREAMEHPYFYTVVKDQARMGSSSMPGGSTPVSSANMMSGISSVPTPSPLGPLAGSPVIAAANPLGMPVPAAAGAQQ
Chain of Ephrin type-A receptor 5 (Homo sapiens) (P54756 whole entry): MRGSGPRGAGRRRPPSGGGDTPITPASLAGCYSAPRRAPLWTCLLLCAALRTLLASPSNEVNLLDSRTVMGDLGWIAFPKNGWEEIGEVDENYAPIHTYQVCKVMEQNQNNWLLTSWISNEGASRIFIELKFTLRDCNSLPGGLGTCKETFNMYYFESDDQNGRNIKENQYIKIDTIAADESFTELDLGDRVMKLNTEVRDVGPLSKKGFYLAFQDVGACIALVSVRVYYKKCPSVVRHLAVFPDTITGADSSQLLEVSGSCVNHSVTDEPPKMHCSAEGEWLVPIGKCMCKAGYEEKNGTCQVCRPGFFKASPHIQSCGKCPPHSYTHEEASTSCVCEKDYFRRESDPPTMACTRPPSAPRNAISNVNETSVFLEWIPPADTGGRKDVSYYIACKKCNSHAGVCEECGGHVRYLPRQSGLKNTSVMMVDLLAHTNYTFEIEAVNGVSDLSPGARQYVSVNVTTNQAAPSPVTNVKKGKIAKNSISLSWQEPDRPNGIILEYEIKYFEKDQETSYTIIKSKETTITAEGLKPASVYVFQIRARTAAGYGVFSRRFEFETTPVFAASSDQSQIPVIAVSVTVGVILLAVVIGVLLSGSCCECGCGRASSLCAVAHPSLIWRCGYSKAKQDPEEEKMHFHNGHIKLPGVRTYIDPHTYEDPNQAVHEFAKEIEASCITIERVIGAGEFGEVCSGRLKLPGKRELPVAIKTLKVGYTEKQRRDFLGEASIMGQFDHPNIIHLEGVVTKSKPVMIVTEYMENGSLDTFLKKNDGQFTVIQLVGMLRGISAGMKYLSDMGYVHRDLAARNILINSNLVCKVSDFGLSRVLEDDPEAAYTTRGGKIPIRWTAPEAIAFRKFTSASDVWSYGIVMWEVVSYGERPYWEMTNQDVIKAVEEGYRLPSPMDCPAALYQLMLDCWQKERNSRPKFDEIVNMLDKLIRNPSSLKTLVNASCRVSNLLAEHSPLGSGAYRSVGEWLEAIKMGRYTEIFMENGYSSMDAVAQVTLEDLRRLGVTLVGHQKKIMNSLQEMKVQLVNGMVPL
Chain of Ephrin type-A receptor 2 (Homo sapiens) (P29317 whole entry): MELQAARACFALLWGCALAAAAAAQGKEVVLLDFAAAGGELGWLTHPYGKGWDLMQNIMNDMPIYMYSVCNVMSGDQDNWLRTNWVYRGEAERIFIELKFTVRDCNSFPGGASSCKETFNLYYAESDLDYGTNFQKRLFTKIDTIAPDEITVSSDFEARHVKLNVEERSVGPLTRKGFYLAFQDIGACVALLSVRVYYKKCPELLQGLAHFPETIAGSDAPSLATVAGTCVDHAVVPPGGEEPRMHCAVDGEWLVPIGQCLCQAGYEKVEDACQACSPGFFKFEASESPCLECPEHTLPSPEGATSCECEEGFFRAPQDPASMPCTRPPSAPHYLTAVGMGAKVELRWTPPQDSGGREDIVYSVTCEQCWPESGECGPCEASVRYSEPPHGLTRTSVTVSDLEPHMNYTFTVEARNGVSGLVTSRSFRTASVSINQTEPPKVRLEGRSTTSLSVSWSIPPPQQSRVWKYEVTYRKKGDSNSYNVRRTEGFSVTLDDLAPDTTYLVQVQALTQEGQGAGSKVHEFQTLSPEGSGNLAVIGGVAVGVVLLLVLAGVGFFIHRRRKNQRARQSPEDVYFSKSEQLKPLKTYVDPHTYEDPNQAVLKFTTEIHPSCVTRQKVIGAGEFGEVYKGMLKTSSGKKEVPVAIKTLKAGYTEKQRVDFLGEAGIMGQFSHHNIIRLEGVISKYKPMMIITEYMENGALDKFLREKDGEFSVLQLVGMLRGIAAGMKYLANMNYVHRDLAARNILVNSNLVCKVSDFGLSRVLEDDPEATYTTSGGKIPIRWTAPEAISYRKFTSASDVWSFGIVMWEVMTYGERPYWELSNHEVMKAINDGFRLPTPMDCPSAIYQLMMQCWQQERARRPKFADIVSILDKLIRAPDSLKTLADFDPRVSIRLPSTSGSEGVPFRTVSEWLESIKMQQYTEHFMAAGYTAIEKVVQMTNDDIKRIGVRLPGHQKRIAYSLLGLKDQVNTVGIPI

Row | SMILES | inhibition [1] [%] | inhibition [2] [%] | inhibition [3] [%] | inhibition [4] [%] | inhibition [5] [%] | inhibition [6] [%] | inhibition [7] [%] | inhibition [8] [%] | inhibition [9] [%] | inhibition [10] [%] | inhibition [11] [%] | inhibition [12] [%] | inhibition [13] [%] | inhibition [14] [%] | inhibition [15] [%] | inhibition [16] [%] | inhibition [17] [%]
1 | O[C@H]1CC[C@H](Nc2nccc(-n3nnc4ccccc43)n2)CC1 | 80 | 72 | 100 | < 50 | < 50 | < 50 | < 50 | < 50 | < 50 | 100 | 96 | 88 | < 50 | < 50 | < 50 | 98 | < 50
2 | N[C@H]1CC[C@H](Nc2nccc(-n3nnc4ccccc43)n2)CC1 | 99 | 86 | 100 | 93 | < 50 | 82 | < 50 | < 50 | < 50 | 100 | < 50 | 92 | < 50 | < 50 | < 50 | 99 | < 50
3 | O=C([C@H]1CC[C@H](Nc2nccc(-n3nnc4ccccc43)n2)CC1)N1CCOCC1 | 71 | 75 | 100 | < 50 | < 50 | < 50 | < 50 | < 50 | < 50 | 95 | < 50 | < 50 | < 50 | < 50 | < 50 | 78 | < 50
4 | CS(=O)(=O)CCCOc1cccc2c1ccn2-c1ccnc(N[C@H]2CC[C@H](C(=O)N3CCC(O)CC3)CC2)n1 |  |  | > 85 |  |  |  |  |  |  |  |  |  |  |  |  |  | 
5 | O[C@H]1CC[C@H](Nc2nccc(-n3ncc4ccccc43)n2)CC1 | 87 | 65 | 100 | < 50 | < 50 | < 50 | < 50 | < 50 | < 50 | 94 | < 50 | 95 | 88 | < 50 | < 50 | 99 | < 50
6 | O[C@H]1CC[C@H](Nc2nccc(-c3n[nH]c4ccccc34)n2)CC1 | 98 | 84 | 100 | 77 | < 50 | 93 | 95 | < 50 | < 50 | 100 | < 50 | < 50 | 99 | < 50 | 92 | 100 | 95
7 | O[C@H]1CC[C@H](Nc2nccc(-n3ccc4ccccc43)n2)CC1 | < 50 | < 50 | 100 | < 50 | < 50 | < 50 | < 50 | < 50 | < 50 | 85 | < 50 | 85 | < 50 | < 50 | < 50 | 86 | < 50
